Activity calls are given as the source filed them. The rule behind the calls is not given here.
Key:
[1] = target: T1, Serine/threonine-protein kinase B-raf (Homo sapiens, UniProt P15056, V600E); assay: Binding affinity to BRAF V600E mutant
[2] = target: T1, Serine/threonine-protein kinase B-raf; assay: Inhibition of BRAF V600E mutant-dependent MEK phosphorylation in A375 cells; type: cell-based, A-375
[3] = Oral bioavailability in rat; type: ADME, organism-based; settings: in vivo
How it was run: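 Oral bioavailability (%F) was measured in rats, generally dosing the hydrochloride salt; some compounds were given as free base.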

Mus musculus [4] = assay: Inhibition of BRAF V600E mutant-dependent MEK phosphorylation in Colo205 cells xenografted in nude mouse assessed as compound concentration in tumor required for maximum % inhibition; type: functional
Mus musculus [5] = assay: Inhibition of BRAF V600E mutant-dependent MEK phosphorylation in Colo205 cells xenografted in nude mouse assessed as compound concentration in plasma required for maximum % inhibition; type: functional
[6] = AUC in mouse plasma at 30 mg/kg, po; type: ADME, organism-based; parameters: dose 30 mg/kg, route oral
How it was run: (§1)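 Compound given orally to mice at the stated dose. Plasma exposure reported as AUC in μM × h.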

Mus musculus [7] = assay: Inhibition of BRAF V600E mutant-dependent MEK phosphorylation in Colo205 cells xenografted in nude mouse at 100 mg/kg, po bid for 5 days measured at 10 hrs post-dose; type: functional; settings: COLO 205
How it was run: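 Colo-205 xenograft mice were dosed orally at 100 mg/kg bid. On day 5 of dosing, tumor tissue was collected 10 h post-dose and phosphorylated MEK levels were measured against vehicle.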

Mus musculus [8] = assay: Toxicity in nude mouse xenografted with human COLO205 cells assessed as body weight loss at 30 to 100 mg/kg, po bid upto 15 days; type: organism-based, COLO 205; parameters: dose 30-100 mg/kg, route oral; settings: in vivo, 360 h
How it was run: (§2)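 Body weight was monitored in Colo-205 xenograft-bearing mice during oral bid dosing, with maximum % loss recorded. Monitoring continued after dosing stopped to assess reversibility.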

COLO 205 [9] = assay: Antitumor activity against human COLO205 cells xenografted in nude mouse assessed as tumor regression at 100 mg/kg, po bid upto 15 days; type: functional
How it was run: (§3)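 Mice bearing Colo-205 tumors were dosed orally bid at 30, 55 or 100 mg/kg and compared with a vehicle control group. Tumor growth was followed over the dosing period, […]. Outcomes recorded were stasis, regrowth, incidence of regressions and % growth inhibition. Significance was tested against vehicle.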

COLO 205 [10] = assay: Antitumor activity against human COLO205 cells xenografted in nude mouse assessed as tumor growth inhibition at 100 mg/kg, po bid upto 8 days; type: functional; settings: COLO 205, 192 h, read-out: TGI; how it was run: as §3
Mus musculus [11] = assay: Toxicity in nude mouse xenografted with human COLO205 cells assessed as body weight loss at 10 to 100 mg/kg, po bid upto 15 days; type: organism-based, COLO 205; parameters: dose 10-100 mg/kg, route oral; settings: in vivo, 360 h; how it was run: as §2
COLO 205 [12] = assay: Antitumor activity against human COLO205 cells xenografted in nude mouse assessed as tumor growth inhibition at 55 mg/kg, po bid upto 8 days; type: functional; settings: COLO 205, 192 h, read-out: TGI; how it was run: as §3
Mus musculus [13] = assay: Inhibition of BRAF V600E mutant-dependent MEK phosphorylation in Colo205 cells xenografted in nude mouse at 100 mg/kg, po bid for 5 days measured at 24 hrs post-dose; type: functional; settings: COLO 205
COLO 205 [14] = assay: Antitumor activity against human COLO205 cells xenografted in nude mouse assessed as tumor stasis at 100 mg/kg, po bid upto 15 days; type: functional, organism-based; parameters: dose 100 mg/kg; how it was run: as §3
COLO 205 [15] = assay: Antitumor activity against human COLO205 cells xenografted in nude mouse assessed as complete suppression of tumor regrowth at 100 mg/kg, po bid before 15 days; type: functional, organism-based; parameters: dose 100 mg/kg; how it was run: as §3
[16] = AUC in mouse plasma at 100 mg/kg, po; type: ADME, organism-based; parameters: dose 100 mg/kg, route oral; how it was run: as §1
COLO 205 [17] = assay: Antitumor activity against human COLO205 cells xenografted in nude mouse assessed as tumor stasis at 100 mg/kg, po bid upto 8 days; type: functional, organism-based; parameters: dose 100 mg/kg; how it was run: as §3
COLO 205 [18] = assay: Antitumor activity against human COLO205 cells xenografted in nude mouse assessed as tumor stasis at 55 mg/kg, po bid upto 8 days; type: functional, organism-based; parameters: dose 55 mg/kg; how it was run: as §3
COLO 205 [19] = assay: Antitumor activity against human COLO205 cells xenografted in nude mouse assessed as tumor stasis at > 100 mg/kg, […]; type: functional, organism-based; parameters: dose 100 mg/kg

T1 sequence (P15056 2-766 V600E limits assumed): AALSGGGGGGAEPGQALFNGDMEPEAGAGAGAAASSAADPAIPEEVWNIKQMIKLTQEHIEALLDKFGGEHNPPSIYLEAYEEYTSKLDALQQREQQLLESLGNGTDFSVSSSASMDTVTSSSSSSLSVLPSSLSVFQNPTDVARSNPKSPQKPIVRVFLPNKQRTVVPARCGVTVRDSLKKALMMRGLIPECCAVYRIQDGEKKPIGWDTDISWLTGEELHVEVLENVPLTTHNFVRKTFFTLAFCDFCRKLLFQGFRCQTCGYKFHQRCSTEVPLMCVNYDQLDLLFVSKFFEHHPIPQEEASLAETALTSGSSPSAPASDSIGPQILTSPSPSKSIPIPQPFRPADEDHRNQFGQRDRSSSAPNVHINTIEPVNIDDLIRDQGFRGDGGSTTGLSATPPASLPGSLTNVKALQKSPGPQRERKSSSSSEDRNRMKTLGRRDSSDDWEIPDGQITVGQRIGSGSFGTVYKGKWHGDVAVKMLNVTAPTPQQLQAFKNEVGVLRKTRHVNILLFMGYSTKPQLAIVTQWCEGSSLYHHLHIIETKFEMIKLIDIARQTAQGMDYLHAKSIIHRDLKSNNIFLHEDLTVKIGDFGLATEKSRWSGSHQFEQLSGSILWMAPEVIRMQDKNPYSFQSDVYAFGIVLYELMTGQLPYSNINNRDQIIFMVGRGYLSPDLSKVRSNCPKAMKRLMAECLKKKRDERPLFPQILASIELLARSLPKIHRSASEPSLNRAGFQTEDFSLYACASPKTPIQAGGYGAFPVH

| Kd [1] | IC50 [2] | bioavailability [3] | Compound | also measured |
| --- | --- | --- | --- | --- |
| 96 nM | 290 nM | 15% | COc1cc2ncnc(Oc3cccc(NC(=O)Nc4ccc(C(C)(C)C)cc4)c3)c2cc1OC |  |
| 46 nM | 113 nM | 14% | COc1cc2ncnc(Oc3cc(NC(=O)Nc4cc(C(C)(C)C)on4)c(F)cc3F)c2cc1OC |  |
| 370 nM |  |  | COc1cc2ncnc(Oc3cccc(NC(=O)Nc4ccccc4)c3)c2cc1OC |  |
|  |  | 16% | CCOc1cc2ncnc(Oc3cccc(NC(=O)Nc4cc(C(C)(C)C)on4)c3)c2cc1OC.Cl |  |
| 56 nM | 96 nM | 18% | COc1cc2c(Oc3cccc(NC(=O)Nc4cc(C(C)(C)C)on4)c3)ncnc2cc1OCCCN1CCOCC1 |  |
|  |  | < 1% | COc1cc2ncnc(Nc3ccc(NC(=O)Nc4cc(C(C)(C)C)on4)cc3)c2cc1OC.Cl |  |
| 38 nM | 179 nM |  | COc1cc2ncnc(Oc3cccc(NC(=O)Nc4cc(C(C)(C)C)on4)c3C)c2cc1OC |  |
| 36 nM | 333 nM |  | COc1cc2ncnc(Oc3cccc(NC(=O)Nc4cccc(C(C)(C)C)c4)c3)c2cc1OC |  |
|  |  | 49% | COc1cc2ncnc(Oc3cccc(NC(=O)Nc4cc(C(C)(C)C)on4)c3)c2cc1OC.Cl | Activity (Mus musculus [4]): 24 µM; Activity (Mus musculus [5]): 2.5 µM; AUC [6]: 12.5 µM·h; inhibition in vivo at 100 mg/kg (Mus musculus [7]): ≥ 50%; Activity (Mus musculus [8]): 8%; Activity (COLO 205 [9]): 55% |
|  |  | 13% | COCCOc1cc2c(Oc3cccc(NC(=O)Nc4cc(C(C)(C)C)on4)c3)ncnc2cc1OC.Cl |  |
| 46 nM | 1660 nM |  | COc1cc2ncnc(Oc3cccc(NC(=O)Nc4cccc(C(F)(F)F)c4)c3)c2cc1OC |  |
| 61 nM | 118 nM |  | COc1cc2ncnc(Sc3cccc(NC(=O)Nc4cc(C(C)(C)C)on4)c3)c2cc1OC [listing 1 of 2 here] | Activity (Mus musculus [4]): 0.2 µM; Activity (Mus musculus [5]): 0.2 µM; AUC [6]: 22 µM·h; inhibition in vivo at 100 mg/kg (Mus musculus [7]): 75%; inhibition in vivo at 100 mg/kg (COLO 205 [10]): 45%; Activity (Mus musculus [8]): Non-toxic; Activity (Mus musculus [11]): Non-toxic; inhibition in vivo at 55 mg/kg (COLO 205 [12]): 45%; inhibition in vivo at 100 mg/kg (Mus musculus [13]): 55% |
|  |  | 56% | COCCOc1cc2ncnc(Oc3cccc(NC(=O)Nc4cc(C(C)(C)C)on4)c3)c2cc1OC.Cl |  |
| 82 nM | 173 nM |  | CCOc1cc2ncnc(Oc3cccc(NC(=O)Nc4cc(C(C)(C)C)on4)c3)c2cc1OC |  |
| 96 nM | 293 nM |  | COc1cc2ncnc(Oc3cccc(NC(=O)Nc4cc(C(C)(C)C)on4)c3)c2cc1OCCN1CCCCC1 |  |
| 99 nM | 229 nM |  | COc1cc2ncnc(Oc3ccc(Cl)c(NC(=O)Nc4cc(C(C)(C)C)on4)c3)c2cc1OC |  |
| 72 nM | 62 nM |  | COc1cc2ncnc(Oc3cc(NC(=O)Nc4cc(C(C)(C)C)on4)ccc3F)c2cc1OC |  |
| 46 nM | 86 nM |  | COc1cc2ncnc(Oc3cccc(NC(=O)Nc4cc(C(C)(C)C)on4)c3)c2cc1O |  |
| 57 nM | 110 nM | < 1% | COc1cc2c(Oc3cccc(NC(=O)Nc4cc(C(C)(C)C)on4)c3)ncnc2cc1O |  |
|  |  | 22% | COc1cc2ncnc(Oc3cc(NC(=O)Nc4cc(C(C)(C)C)on4)ccc3F)c2cc1OC.Cl |  |

| Kd [1] | IC50 [2] | bioavailability [3] | Compound | also measured |
| --- | --- | --- | --- | --- |
| 38 nM | 52 nM | 11% | COc1cc2ncnc(Oc3cccc(NC(=O)Nc4cc(C(C)(C)C)on4)c3)c2cc1OCCN1CCOCC1 |  |
| 30 nM | 1850 nM |  | COc1cc2ncnc(Oc3cccc(NC(=O)Nc4ccc(Cl)cc4)c3)c2cc1OC |  |
| 90 nM | 10000 nM |  | COc1cccc(NC(=O)Nc2cccc(Oc3ncnc4cc(OC)c(OC)cc34)c2)c1 |  |
|  |  |  | COc1cc2ncnc(Oc3cccc(NC(=O)Nc4cc(C(C)(C)C)on4)c3)c2cc1OC [listing 1 of 2 here] | Activity (COLO 205 [14]): Active; inhibition (Mus musculus [13]): inactive |
|  |  | 24% | COc1cc2ncnc(Sc3cccc(NC(=O)Nc4cc(C(C)(C)C)on4)c3)c2cc1OC.Cl |  |
|  |  | 20% | COc1cc2ncnc(Oc3cccc(NC(=O)Nc4cc(C(C)(C)C)on4)c3)c2cc1OCCCN1CCOCC1.Cl |  |
| 29 nM | 36 nM |  | COc1cc2ncnc(Oc3cccc(NC(=O)Nc4cc(C(C)(C)C)on4)c3)c2cc1OCCCN1CCOCC1 |  |
| 478 nM |  |  | COc1cc2ncnc(Nc3ccc(NC(=O)Nc4cc(C(C)(C)C)on4)cc3)c2cc1OC |  |
| 73 nM | 121 nM |  | COc1cc2ncnc(Oc3cccc(NC(=O)Nc4cc(C(C)(C)C)on4)c3)c2cc1OC [listing 2 of 2 here] |  |
| 48 nM | 59 nM |  | COCCOc1cc2c(Oc3cccc(NC(=O)Nc4cc(C(C)(C)C)on4)c3)ncnc2cc1OC |  |
| 40 nM | 82 nM |  | COc1cc2ncnc(Nc3cccc(NC(=O)Nc4cc(C(C)(C)C)on4)c3)c2cc1OC |  |
|  |  | 1.9% | COc1cc2ncnc(Nc3cccc(NC(=O)Nc4cc(C(C)(C)C)on4)c3)c2cc1OC.Cl |  |
| 34 nM | 165 nM | 52% | COc1cc2c(Oc3cccc(NC(=O)Nc4cc(C(C)(C)C)on4)c3)ncnc2cc1OCCN1CCOCC1 | Activity (Mus musculus [4]): 11 µM; Activity (Mus musculus [5]): 2 µM; Activity (COLO 205 [15]): inactive; AUC [16]: 48 µM·h; inhibition in vivo at 100 mg/kg (Mus musculus [7]): 70%; inhibition in vivo at 100 mg/kg (COLO 205 [10]): 65%; Activity (Mus musculus [8]): Non-toxic; Activity (Mus musculus [11]): Non-toxic; inhibition in vivo at 100 mg/kg (Mus musculus [13]): 50% |
| 98 nM | 696 nM |  | COc1cc2ncnc(Oc3cccc(NC(=O)Nc4ccc(Cl)c(C(F)(F)F)c4)c3)c2cc1OC |  |
|  |  |  | COc1cc2ncnc(Sc3cccc(NC(=O)Nc4cc(C(C)(C)C)on4)c3)c2cc1OC [listing 2 of 2 here] | Activity (COLO 205 [17]): Active; Activity (COLO 205 [18]): Active; Activity (COLO 205 [19]): inactive |
|  |  | 30% | CCOc1cc2c(Oc3cccc(NC(=O)Nc4cc(C(C)(C)C)on4)c3)ncnc2cc1OC.Cl |  |
| 57 nM | 100 nM |  | COCCOc1cc2ncnc(Oc3cccc(NC(=O)Nc4cc(C(C)(C)C)on4)c3)c2cc1OC |  |
| 67 nM | 80 nM |  | CCOc1cc2c(Oc3cccc(NC(=O)Nc4cc(C(C)(C)C)on4)c3)ncnc2cc1OC |  |
| 56 nM | 113 nM |  | COc1cc2ncnc(Oc3ccc(F)c(NC(=O)Nc4cc(C(C)(C)C)on4)c3)c2cc1OC |  |
